Legend:
[1] = system: Klebsiella pneumoniae; assay: In vitro antibacterial activity of compound against Klebsiella pneumoniae ISM; format: functional
[2] = system: Mycobacterium scrofulaceum; assay: In vitro activity of compound against slowly growing Mycobacterium scrofulaceum 1292; format: functional
Outline: (§1)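 Medium was Middlebrook 7H10 agar with 2% glycerol and 10% OADC. Organisms from Loevenstein-Jensen slants were grown in 7H9 broth with 0.5% Tween and 10% OADC, adjusted to McFarland no. 1, and spotted with a multipoint inoculator. Sealed plates were incubated at 22, 30 or 37 °C for 4-20 days depending on strain.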

[3] = system: Mycobacterium scrofulaceum; assay: In vitro activity of compound against slowly growing Mycobacterium scrofulaceum 1293; format: functional; outline: as §1
[4] = system: Mycobacterium scrofulaceum; assay: In vitro activity of compound against slowly growing Mycobacterium scrofulaceum 1297; format: functional; outline: as §1
[5] = system: Mycobacterium scrofulaceum; assay: In vitro activity of compound against slowly growing Mycobacterium scrofulaceum 1301; format: functional; outline: as §1
[6] = system: Mycobacterium xenopi; assay: In vitro activity compound against slowly growing Mycobacterium xenopi 1446; format: functional; outline: as §1
[7] = system: Mycobacterium xenopi; assay: In vitro activity of compound against slowly growing Mycobacterium xenopi 554; format: functional; outline: as §1
[8] = system: Mycobacterium xenopi; assay: In vitro activity of compound against slowl growingy Mycobacterium xenopi 555; format: functional; outline: as §1
[9] = system: Mycolicibacterium phlei; assay: In vitro activity of compound against rapidly growing Mycobacterium phlei 141; format: functional; outline: as §1
[10] = system: Mycolicibacterium phlei; assay: In vitro activity of compound against rapidly growing Mycobacterium phlei 1283; format: functional; outline: as §1
[11] = system: Mycolicibacterium phlei; assay: In vitro activity of compound against rapidly growing Mycobacterium phlei 1289; format: functional; outline: as §1
[12] = system: Mycobacterium kansasii; assay: In vitro activity compound against slowly growing Mycobacterium kansasii 1298; format: functional; outline: as §1
[13] = system: Mycobacterium kansasii; assay: In vitro activity of compound against slowly growing Mycobacterium kansasii 1299; format: functional; outline: as §1
[14] = system: Mycobacterium marinum; assay: In vitro activity of compound against slowly growing Mycobacterium marinum 1388; format: functional; outline: as §1
[15] = system: Mycobacterium marinum; assay: In vitro activity of compound against slowly growing Mycobacterium marinum 1390; format: functional; outline: as §1
[16] = system: Mycobacterium marinum; assay: In vitro activity of compound against slowly growing Mycobacterium marinum 1391; format: functional; outline: as §1
[17] = system: Mycolicibacterium fortuitum; assay: In vitro activity of compound against rapidly growing Mycobacterium fortuitum 114; format: functional; outline: as §1
[18] = system: Mycolicibacterium fortuitum; assay: In vitro activity of compound against rapidly growing Mycobacterium fortuitum 1285; format: functional; outline: as §1
[19] = system: Mycolicibacterium fortuitum; assay: In vitro activity of compound against rapidly growing Mycobacterium fortuitum 1287; format: functional; outline: as §1
[20] = system: Mycolicibacterium fortuitum; assay: In vitro activity compound against rapidly growing Mycobacterium fortuitum 1302; format: functional; outline: as §1
[21] = system: Mycolicibacterium fortuitum; assay: In vitro activity of compound against rapidly growing Mycobacterium fortuitum 140; format: functional; outline: as §1
[22] = system: Mycolicibacterium fortuitum; assay: In vitro activity compound against rapidly growing Mycobacterium fortuitum 1440; format: functional; outline: as §1
[23] = system: Mycolicibacterium fortuitum; assay: In vitro activity of compound against rapidly growing Mycobacterium fortuitum 646; format: functional; outline: as §1
[24] = system: Mycobacterium gordonae; assay: In vitro activity of compound against slowly growing Mycobacterium gordonae 1294; format: functional; outline: as §1
[25] = system: Mycobacterium gordonae; assay: In vitro activity of compound against slowly growing Mycobacterium gordonae 1441; format: functional; outline: as §1
[26] = system: Mycobacterium kansasii; assay: In vitro activity compound against slowly growing Mycobacterium kansasii 1291; format: functional; outline: as §1
[27] = system: Mycolicibacterium flavescens; assay: In vitro activity of compound against rapidly growing Mycobacterium flavescens 1284; format: functional; outline: as §1
[28] = system: Mycolicibacterium flavescens; assay: In vitro activity of compound against rapidly growing Mycobacterium flavescens 1286; format: functional; outline: as §1
[29] = system: Mycobacterium marinum; assay: In vitro activity of compound against slowly growing Mycobacterium marinum 1392 h; format: functional; outline: as §1
[30] = system: Mycobacterium marinum; assay: In vitro activity of compound against slowly growing Mycobacterium marinum 1393; format: functional; outline: as §1
[31] = system: Mycobacterium marinum; assay: In vitro activity of compound against slowly growing Mycobacterium marinum 1394; format: functional; outline: as §1
[32] = system: Mycobacterium marinum; assay: In vitro activity of compound against slowly growing Mycobacterium marinum 1447; format: functional; outline: as §1
[33] = system: Mycobacterium tuberculosis; assay: In vitro antibacterial activity of compound against Mycobacterium tuberculosis H37Rv ATCC 9660; format: functional
[34] = system: Mycobacterium avium; assay: 50% inhibition of the 20 Mycobacterium (MAC) avium complex clinical isolates; format: functional
Outline: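 Agar-dilution MICs, 2-fold dilutions over 128-0.0001 μg/mL, on Middlebrook 7H10 agar with 2% glycerol and 10% OADC. Organisms from Loevenstein-Jensen slants were grown in 7H9 broth with 0.5% Tween and 10% OADC, adjusted to McFarland no. 1, and spotted with a multipoint inoculator. Plates were sealed and incubated at 22, 30 or 37 °C for 4-20 days depending on strain.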

[35] = system: Neisseria gonorrhoeae; assay: In vitro antibacterial activity of compound against Neisseria gonorrhoeae ISM 68/126; format: functional
[36] = system: Pseudomonas aeruginosa; assay: In vitro antibacterial activity of compound against Pseudomonas aeruginosa ATCC 10145; format: functional
Outline: (§2)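 Twofold microdilution MIC in Iso-Sensitest broth over 128-0.0001 µg/mL. Inoculum was 10^4 cfu/mL, with incubation at 37 °C for 18-24 h.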

[37] = system: Staphylococcus aureus; assay: Activity in the murine model (OS route) of Staphylococcus aureus tour septicemia; format: functional
Outline: (§3)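 Male and female CD1 mice (18-22 g) were infected ip with S. aureus Tour. The challenge was set so untreated mice died within 48 h. Groups were five mice, dosed once daily for 3 days starting immediately after infection. ED50 was calculated on day 10 from the percentage surviving at each dose.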

[38] = system: Staphylococcus aureus; assay: Activity in the murine model (subcutaneous route) of Staphylococcus aureus tour septicemia; format: functional; conditions: sc; outline: as §3
[39] = system: Staphylococcus epidermidis; assay: In vitro antibacterial activity of compound against Staphylococcus epidermidis ATCC 12228; format: functional; outline: as §2
[40] = system: Streptococcus pyogenes; assay: In vitro antibacterial activity of compound against Streptococcus pyogenes C 203 SKF 13400; format: functional
Outline: (§4)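 Streptococcal MICs were run by twofold microdilution in Todd-Hewitt broth over 128-0.0001 µg/mL. Inoculum was 10^4 cfu/mL, with incubation at 37 °C for 18-24 h.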

[41] = system: Staphylococcus aureus; assay: In vitro antibacterial activity of compound against Staphylococcus aureus Tour L 165; format: functional; outline: as §2
[42] = system: Streptococcus pneumoniae; assay: In vitro antibacterial activity of compound against Streptococcus pneumoniae UC 41; format: functional; outline: as §4
[43] = system: Enterococcus faecalis; assay: In vitro antibacterial activity of compound against Streptococcus faecalis ATCC 7080.; format: functional; outline: as §2
[44] = system: Mycolicibacterium fortuitum; assay: In vitro activity of compound against rapidly growing Mycobacterium fortuitum 645; format: functional; outline: as §1
[45] = system: Haemophilus influenzae; assay: In vitro antibacterial activity of compound against Haemophilus influenzae ATCC 19418; format: functional
[46] = system: Mycobacterium xenopi; assay: In vitro activity of compound against slowly growing Mycobacterium xenopi 556; format: functional; outline: as §1
[47] = system: Mycobacteroides chelonae; assay: In vitro activity of compound against rapidly growing Mycobacterium chelonae 1443

COC1/C=C/OC2(C)Oc3c(C)c(O)c4c(O)c(c(C=NN5CCN(C6CCCC6)CC5)c(O)c4c3C2=O)NC(=O)/C(C)=C\C=C\C(C)C(O)C(C)C(O)C(C)C(OC(C)=O)C1C (configuration not stated)
0.18 mg/kg: ED50 [38]
0.5 µg/mL: MIC [15] | MIC [20] | MIC [24] | MIC [35] | MIC [45] | MIC [46]
> 128 µg/mL: MIC [47]
0.032 µg/mL: MIC [3]
8 µg/mL: MIC [36]
1 µg/mL: MIC [19] | MIC [25] | MIC50 [34]
4 µg/mL: MIC [5] | MIC [18] | MIC [26]
32 µg/mL: MIC [1] | MIC [17] | MIC [21] | MIC [22] | MIC [23] | MIC [27]
0.016 µg/mL: MIC [2] | MIC [9]
0.125 µg/mL: MIC [14] | MIC [16] | MIC [28] | MIC [29] | MIC [30] | MIC [31] | MIC [32]
0.22 mg/kg: ED50 [37]
0.063 µg/mL: MIC [4] | MIC [10] | MIC [12] | MIC [33] | MIC [39] | MIC [40] | MIC [41] | MIC [42]
2 µg/mL: MIC [11] | MIC [13] | MIC [43] | MIC [44]
0.25 µg/mL: MIC [6] | MIC [7] | MIC [8]

— ChEMBL document CHEMBL1124774, “Synthesis and biological activity of some derivatives of rifamycin P” (1990)
